Laboratory results as given in ChEMBL document CHEMBL2062442, “Synthesis and biological evaluation of new N-acyl-homoserine-lactone analogues, based on triazole and tetrazole scaffolds, acting as LuxR-dependent quorum sensing modulators” (Bioorg Med Chem, 2012).
Activity calls are given as the source filed them. The calls are words filed in the database; no cut-off is given here.

Assays:
Assay type in all cases: functional
[1] = biological target: T1, Transcriptional activator protein LuxR (Aliivibrio fischeri) (UniProt P12746); assay: Agonist activity at Vibrio fischeri LuxR expressed in Escherichia coli NM522 coexpressing LuxCDABE assessed as activation of 3-oxoC6-HSL-induced quorum sensing activation at 200 uM measured after 4 to 5 hrs by reporter gene assay
T1 sequence (whole entry): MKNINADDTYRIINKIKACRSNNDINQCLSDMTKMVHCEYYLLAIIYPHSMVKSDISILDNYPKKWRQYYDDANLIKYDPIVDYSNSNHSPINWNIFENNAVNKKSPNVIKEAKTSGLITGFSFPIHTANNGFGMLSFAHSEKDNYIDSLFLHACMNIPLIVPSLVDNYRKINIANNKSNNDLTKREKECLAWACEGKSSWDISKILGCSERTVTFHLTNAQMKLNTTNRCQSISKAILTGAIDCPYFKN
Method in brief: (§1)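 E. coli biosensor carrying pSB401, in which V. fischeri luxR and the luxI promoter drive P. luminescens luxCDABE. Cultures were grown to exponential phase in Luria broth with tetracycline (20) at 30 °C. Analogues were added alone at up to 200 in microtitre plates. Luminescence was read after 4–5 h, at the maximal ratio of induced to background light. EC50 is the concentration giving 50% bioluminescence intensity.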

[2] = biological target: T2, Transcriptional activator protein LuxR (Aliivibrio fischeri, UniProt P12746); assay: Antagonist activity at Vibrio fischeri LuxR expressed in Escherichia coli NM522 coexpressing LuxCDABE assessed as inhibition of 3-oxoC6-HSL-induced quorum sensing activation measured after 4 to 5 hrs by reporter gene assay
T2 sequence (P12746 whole entry): T1 sequence (whole entry)
Method in brief: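 The inhibition read-out is the decrease in bioluminescence induced by 200 nM 3-oxo-C6-HSL in E. coli carrying pSB401 (V. fischeri luxR/luxI promoter fused to P. luminescens luxCDABE). Cells were grown to exponential phase in Luria broth with tetracycline at 30 °C. Light was quantified by luminometer in microtitre plates after 4–5 h, when the ratio of induced to background light peaked.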

[3] = biological target: T1, Transcriptional activator protein LuxR (Aliivibrio fischeri); assay: Agonist activity at Vibrio fischeri LuxR expressed in Escherichia coli NM522 coexpressing LuxCDABE assessed as activation of 3-oxoC6-HSL-induced quorum sensing activation measured after 4 to 5 hrs by reporter gene assay relative to control; method in brief: as §1
[4] = biological target: T2, Transcriptional activator protein LuxR; assay: Agonist activity at Vibrio fischeri LuxR expressed in Escherichia coli NM522 coexpressing LuxCDABE assessed as activation of 3-oxoC6-HSL-induced quorum sensing activation measured after 4 to 5 hrs by reporter gene assay; method in brief: as §1

Compound | Activity [1] | IC50 ([2]; read-out: IC50) | further results
CCCCCn1cc(CC(=O)O)nn1 | inactive | – | –
CCCCCCCCCCCCc1cn(CC(=O)O)nn1 | inactive | – | –
CCCCCn1nnnc1C1CCOC1=O (racemic) | – | 80 µM | –
CCCCCCCCCCCCn1cc(CC(=O)OCC)nn1 | inactive | – | –
CCCCCc1cn(CC(=O)NO)nn1 | inactive | – | IC50 [2]: Not Active
CCCCCCCCCCCCn1cc(CC(=O)O)nn1 | inactive | – | –
CCCCCn1cc(CC(=O)OCC)nn1 | inactive | – | –
CCCCCc1cn(CC(=O)O)nn1 | inactive | – | IC50 [2]: Not Active
CCCCCCn1nnnc1CC(=O)OCC | – | > 200 µM | –
CCCCCCCCCCCCc1cn(CC(=O)OCC)nn1 | inactive | – | –
CCCCCCn1nnnc1C1CCOC1=O (racemic) | – | 74 µM | –
CCCCCc1cn(CC(=O)OCC)nn1 | inactive | 94 µM | –
CCCCCc1cn(C2CCOC2=O)nn1 (racemic) | inactive | 51 µM | –
CCCCCCc1nnnn1C1CCOC1=O (racemic) | – | – | Activity [3]: 102 RLU; EC50 [4]: 35 µM
CCCCCc1cn(CC(N)=O)nn1 | inactive | – | IC50 [2]: Not Active
CCCCCc1nnnn1C1CCOC1=O (racemic) | – | – | Activity [3]: 59 RLU; EC50 [4]: 10 µM
CCCCn1nnnc1C1CCOC1=O (racemic) | – | > 200 µM | –
